The list is not random: actives were taken first. Their share in the collection is about 3.2%.
Apaf-1 inh – blocks human Apaf-1 apoptosome activity; reconstituted apoptosome caspase-3 activity, DEVD-Rh110 fluorescence; inhibition, % at 20 µM; actives 0.71% (n = 330,000); O14727; active means inhibition of at least 40% at 20 µM;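 further: plate controls were DMSO wells for no effect and DEVD-CHO caspase inhibitor wells for full effect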
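Assay system: Apoptosome proteins | Medium: pH 7.5 Hepes buffer with CHAPS, BSA, DTT | Also added: Cytochrome c and DEVD-Rh110 substrate | Times: 30 min plus 50 min, RT | Detection: Rhodamine 110 fluorescence at Ex 480/Em 540 nm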
UBC13 polyUb – blocks human UBC13 polyubiquitin chain formation; actives 0.47% (n = 330,000); P61088; TR-FRET; AID 485273; inhibition, % at 20 µM; in the data active means inhibition above about 45%, passing the limit was not always enough
MEKK2wt PB1 HTS – raises or lowers MEK5 binding to wildtype human MEKK2 PB1 domain. Q9Y2U5. bead flow cytometry, Alexa488-MEK5 binding to MEKK2 WT; actives lie on both sides. AID 1531. actives 1.1% (n = 290,000). binding response (% of control), % at 10 µM; in the data active means binding response below about 67% or above about 130%
MEKK2mut PB1 HTS – signal of MEK5 binding to mutant human MEKK2 PB1 domain; bead flow cytometry, Alexa488-MEK5 binding to MEKK2 mutant; percent response, % at 10 µM; actives 0.35% (n = 290,000); AID 1530; in the data active means percent response above about 24%, passing the limit was not always enough
Pemphigus Ab inh – human desmoglein-3 autoantibody binding inhibition; P32926; DSG3-coupled beads, scFv-anti-DSG3-GFP binding, flow cytometry; active compounds read low; binding (percent of control), % at 10 µM; actives 0.48% (n = 310,000); AID 588358;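 active means binding more than 3 SD below its plate's average and above zero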;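 further: hits lower antibody fragment binding to DSG3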
MEKK3 PB1 HTS – modulators (inhibitors or enhancers) of MEK5 binding to human MEKK3 PB1 domain. Q99759. actives 1.4% (n = 290,000). bead-based flow cytometry, Alexa488-MEK5 binding to MEKK3; actives lie on both sides; 0 = blocked by unlabeled MEK5, 100 = vehicle. binding response (% of control), % at 10 µM;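 active means binding response more than 3 SD above or below the average of its plate-row segment, actives on both sides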;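 further: Alexa488 bead fluorescence after subtracting the streptavidin-only scavenger bead signal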
Numbers without * were called inactive; / = not tested or not shown; [ ] = another dose, or the depositor's remark.

SMILES	Apaf-1 inh	UBC13 polyUb	MEKK2wt PB1 HTS	MEKK2mut PB1 HTS	Pemphigus Ab inh	MEKK3 PB1 HTS
COc1cc2[nH]c(=S)nc(NC3CCCCCC3)c2cc1OC	2.2	35.6	103.0	0.0	94.2	102.0
O=c1cc(-c2ccccc2)nc(Sc2ccc([N+](=O)[O-])cc2[N+](=O)[O-])[nH]1	0.0	-9.7	/	/	80.9*	/
O=c1c2cc(-c3ccccc3)sc2ncn1-n1cccc1	0.9	-0.7	95.0	-1.0	82.4*	93.0
O=C1CC(C(=O)Nc2ccc(F)cc2)n2cnnc2N1 (stereo not drawn)	-7.1	-10.9	97.0	1.0	2.4*	110.0
COC(=O)C1=C(C)NC(=O)NC1c1ccc([N+](=O)[O-])o1 (stereo not drawn)	11.1	-16.2	98.0	0.0	99.5	98.0
NS(=O)(=O)c1ccc(NCCCn2ccnc2)c([N+](=O)[O-])c1	-11.5	-9.4	105.0	9.0	102.1	104.0
Nc1ncc(S(=O)(=O)c2ccc([N+](=O)[O-])cc2)s1	/	/	/	/	90.7	/
CCCn1c(SCC(=O)N2CC(=O)Nc3ccccc32)n[nH]c1=O	-6.1	12.4	/	/	/	/
CN(C)CCC1(C2=CCCC2)CC/C(=C/c2ccc(Cl)cc2)C1=O (stereo not drawn)	/	/	/	/	97.0	/
CCC1CCCCN1CCCNC(=O)c1ccc2c(c1)c(C)c(C)n2CC (stereo not drawn)	7.7	18.2	50.0*	20.0	124.6	101.0
Cc1csc(NC(=O)C(NS(=O)(=O)c2ccc(Br)s2)c2ccccc2)n1 (stereo not drawn)	-12.4	1.9	100.0	16.0	85.7*	105.0
O=C(CNC(=O)c1ccccc1)Nc1cccc(C(F)(F)F)c1	12.6	3.3	43.0*[inhibitor]	-115.0	98.0	93.0
O=C(NCc1ccc2c(c1)OCO2)c1cccc(C(=O)NCc2ccc3c(c2)OCO3)c1	9.1	2.6	104.0	5.0	98.6	105.0
O=C(c1cccc(C(=O)N2CCN(c3ncccn3)CC2)c1)N1CCN(c2ncccn2)CC1	-7.0	-4.2	/	/	101.1	/
CCCOC(=O)C1=C(C)NC(=O)NC1c1cccc2ccccc12 (stereo not drawn)	20.3	-2.6	104.0	1.0	2.5*	103.0
O=C(CNc1cc(S(=O)(=O)N2CCCC2)ccc1OCC(F)(F)F)Nc1cc(Cl)cc(Cl)c1	-10.7	-6.3	108.0	3.0	/	104.0
O=c1[nH]c2cc3c(cc2cc1CN(Cc1ccc2c(c1)OCO2)Cc1nnnn1CC1CCCO1)OCO3 (stereo not drawn)	12.3	4.1	102.0	3.0	101.7	98.0
Cc1ccc(S(=O)(=O)NCCN=Cc2ccc(N(C)C)cc2)cc1	3.6	0.3	61.0*[inhibitor]	-1.0	105.8	99.0
CC(C)CCNc1ncnc2c1nnn2Cc1ccccc1Cl	-2.6	0.7	109.0	8.0	83.9*	109.0
Cc1n[nH]c(=S)n(NC(=O)/C=C/C(=O)Nn2c(=S)[nH]nc(C)c2=O)c1=O	/	/	82.0	-51.0	36.1*	86.0
Cc1cccc(N(C(=O)Nc2ccccc2)C2=NCC(C)S2)c1 (stereo not drawn)	-1.7	4.0	102.0	1.0	106.3	105.0
C/C=C/Cn1c(SCc2ccc(C)cc2)nc2c1c(=O)[nH]c(=O)n2C	19.3	5.9	108.0	19.0	70.8*	110.0
COc1cc(/C=N/Nc2ccc(S(N)(=O)=O)cc2[N+](=O)[O-])cc(OC)c1O	-1.7	-346.8	93.0	-9.0	82.8*	93.0
O=C(CSc1ccc(-c2ccc3c(c2)OCO3)nn1)Nc1nccs1	-45.3	1.5	106.0	-1.0	94.6*	108.0
Cc1c(N)c(C(C)(C)C)cc(C(C)(C)C)c1[N+](=O)[O-]	6.8	6.5	106.0	-1.0	107.0	103.0
CCOc1ccc(CCNC(=O)c2ccc(C)c(NC3=NC4CS(=O)(=O)CC4S3)c2)cc1 (stereo not drawn)	-1.9	1.4	98.0	-1.0	/	101.0
CCc1cc(CNC(=O)C2CCC(=O)N(Cc3cccc(F)c3)C2)on1 (stereo not drawn)	0.3	0.1	104.0	-6.0	100.2	99.0
